# Hits are enriched below; roughly 2.2% of the tested compounds scored in any of these assays.
# IEC-6 tox – cytotoxicity in IEC-6 intestinal epithelial cells, primary screen, cytotoxicity control for KLF5 inhibitor project, cell-based, luminescence. IEC-6 cytotoxicity, luminescence viability. inhibition, % at 5 µM. 290,000 compounds, 0.78% hits. AID 1825, 2009; in the data active = inhibition above about 22%;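 note: 0% = plate median of test compound wells and 100% = cytotoxic reference compound wells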
# BaF3 parental – parental Ba/F3 cell viability inhibition, counter-screen for JAK2V617F inhibitor project, murine pro-B, CellTiter-Glo luminescence | CellTiter-Glo ATP luminescence | inhibition, % at 5.6 µM | 220,000 compounds, 1.1% hits | AID 1486, 2009;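 active = inhibition above a per-campaign cutoff, the mean inhibition of all tested compounds plus 3 SD, cut at about 27% in these data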;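 note: 0% = DMSO wells and 100% = JAK Inhibitor I control wells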
# APP 5UTR inh – inhibitors of APP translation via 5'UTR reporter, primary screen, APP 5'UTR luciferase, SH-SY5Y cells. SH-SY5Y APP 5'UTR-luciferase reporter, luminescence. inhibition, % at 2 µM. 190,000 compounds, 0.82% hits. AID 1285, 2008;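 active = inhibition above a set limit, derived from the sample mean plus 3 SD, cut at about 45% in these data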
# Ba/F3 V617F tox – reduced viability of JAK2V617F-dependent Ba/F3 cells, primary screen, JAK2V617F inhibitor project, cell-based, Ba/F3 EpoR-JAK2V617F, luminescence; ATP luminescence; 220,000 compounds, 1.1% hits; inhibition, % at 5.6 µM;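 active = inhibition above the campaign mean plus 3 SD over all tested compounds, cut at about 24% in these data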;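 note: cytokine-independent growth of Ba/F3 cells driven by EpoR plus mutant JAK2; 0% = DMSO-treated cells and 100% = JAK inhibitor I control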
# bCat nuc transl – modulators of beta-catenin nuclear translocation, primary screen, imaging, HeLa cells, immunofluorescence, high-content; 190,000 compounds, 0.3% hits; nuclear translocation activity, % at 5 µM;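 active = nuclear translocation activity above 50% at 5 µM, with a well cell count of 50 or more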;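 note: per-cell ratio of nuclear to cytoplasmic median beta-catenin stain intensity; plate controls were DMSO negative control for no effect and GSK-3 inhibitor IX positive control for full effect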
#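 Assay system: human HeLa cells, native beta-catenin; doses: 5 µM primary, 0.02–20 µM confirmation; incubation: compound treatment 24 h, 37°C, 5% CO2; technique: fluorescence imaging of beta-catenin antibody stain plus DAPI; measure: % activation, nuclear-to-cytoplasmic median beta-catenin signal ratio per cell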
# MT stabilizer – microtubule stabilizers in HeLa cells, primary screen, imaging, high-content imaging; HeLa tubulin immunostaining HCS, 24 h; share of cells brighter than vehicle mean+2SD; % tubulin-high responders, % at 10 µM; 200,000 compounds, 0.83% hits; AID 2205, 2009;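 active = plate Z-score above 3 for both tubulin-high and condensed-nucleus cell shares, with cell loss under 80%, at 10 µM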;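 note: anti alpha tubulin signal scored within the nucleus-defined area of each cell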
# * = called active by the depositor; nt = no result given.
SMILES,IEC-6 tox,BaF3 parental,APP 5UTR inh,Ba/F3 V617F tox,bCat nuc transl,MT stabilizer
CN1/C(=C/C(=O)c2nc(S(C)(=O)=O)ncc2Cl)C(C)(C)c2ccccc21,-4,92*,57*,87*,1,2
C=Cc1ccc(C(=O)NC2CCCN(Cc3ccccc3F)C2)cc1 (centres undefined),-8,nt,nt,nt,nt,nt
CCOC(=O)COn1c(-n2nc(C)cc2C)nc2ccccc2c1=O,3,nt,nt,nt,nt,nt
O=C(N/N=C/c1ccc(-c2ccccc2Cl)o1)c1ccccc1,8,6,-30,2,nt,32*
CCN1C(=O)C2CCCCN2c2ccc(C(=O)NCCOC)cc21 (centres undefined),-1,nt,nt,nt,nt,nt
CC1=C(C(=O)OC2CCC(C)CC2)C(c2ccc(O)c([N+](=O)[O-])c2)NC(=O)N1 (centres undefined),-4,nt,nt,nt,nt,nt
O=C1CC(N2CCSCC2)C(=O)N1c1ccc(F)cc1 (centres undefined),7,-1,nt,-3,0,nt
CC(C)(C)c1nnc(N/N=C/c2ccccc2O)n(N)c1=O,-3,1,76*,-3,4,10
CCOc1ccc2c(c1)C(C)=CC(C)(C)N2S(=O)(=O)c1ccc(F)cc1,12,nt,nt,nt,nt,nt
Cc1ccc(C)c(NC(=O)C(Sc2nnc(-c3cccs3)o2)c2ccccc2)c1 (centres undefined),11,72*,-8,89*,0,4
Cc1cc(C(=O)CSc2nnc(NCc3ccccc3)s2)c(C)n1C,12,0,2,-5,111*,46
N=C1C(c2nc3ccccc3c(=O)[nH]2)=C(O)CN1c1ccccc1,2,3,-2,2,nt,42*
Nc1ccc(O)cc1C(=O)OCC(=O)c1ccc(C2CCCCC2)cc1,2,30*,49*,71*,1,2
COc1ccc(C(=O)C2CCN(C(=S)NCCc3ccc(OC)c(OC)c3)CC2)cc1,6,3,11,2,-1,1
CCn1ncc(/C=N\NC(=O)c2csc3ccccc23)c1C,14,2,40,-2,129*,48*
COc1cc2nc(SCc3c(C)noc3C)n(CCC3=CCCCC3)c(=O)c2cc1OC,-4,4,-2,-1,-1,38*
COc1ccc(S(=O)(=O)NN(C)c2nc(C(F)(F)F)nc3ccccc23)cc1,3,3,-20,-2,-2,25*
Cc1ccc(C2=NNC(C(O)C(O)C(O)C(O)CO)S2)cc1 (centres undefined),-3,3,-15,-1,-2,42*
O=C(N/N=C/c1ccsc1)c1cc(-c2ccncc2)nc2ccccc12,8,1,60*,2,11,13*
COC(=O)c1cc(S(=O)(=O)C(C)C)c(S(C)=O)s1 (centres undefined),-3,-6,nt,0,1,nt
CC1(C)CC(N2CCCC2)=CC(=[N+]2CCCC2)C1,16,69*,22,79*,1,3
COc1ccccc1C1NC(=O)NC(C)=C1C(=O)OC1CCC(C)CC1 (centres undefined),-7,nt,nt,nt,nt,nt
COc1ccc(-n2c(SCC(=O)Nc3ccc(Br)cc3)nc(O)cc2=O)cc1,-5,4,nt,1,-1,nt
O=C(/C=C/c1ccco1)Nc1ccc(-c2nc3ccccc3[nH]2)cc1,-6,3,86*,11,0,1
CS/C(Nc1cc(Cl)ccc1Cl)=C(/C#N)C(=O)c1ccco1,1,1,nt,3,0,nt
Nc1ccc2nc(NC(=O)C3CCCCC3)sc2c1,-2,3,-121,-4,3,6
Cc1ccc(C(=O)N2CCN(c3ncccn3)CC2)cc1S(=O)(=O)N1CCCCC1,15,5,1,1,-2,1
CCOC(=O)C(C)Oc1cccc2c(=O)n(CC(=O)NCCc3ccccc3)ccc12 (centres undefined),-1,4,nt,2,1,nt

# Screening data as filed in PubChem BioAssay.
